Laboratory results taken from ChEMBL document CHEMBL1914404, “Synthesis and biochemical evaluation of δ(2)-isoxazoline derivatives as DNA methyltransferase 1 inhibitors” (J Med Chem, 2011).
Active and inactive are the calls of the source. The rule behind the calls is not given here.

Columns and labels:
[1] = biological target: T1, DNA (cytosine-5)-methyltransferase 1 (Homo sapiens, UniProt P26358); test: Inhibition of human recombinant DNMT1 expressed in Sf9 cells assessed as remaining activity at 2 mM after 3 hrs by scintillation counting in presence of [3H]S-adenosyl methionine
Method in brief: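 Single-point screen at 2 mM (compounds in DMSO, DMSO control) against 500 nM Sf9-expressed human DNMT1, hemimethylated oligo 0.4 μM, 0.7 μM [3H]AdoMet, pH 7.5 Tris buffer, 37 °C for 3 h; filter-bound tritium counted. Relative enzyme activity (% of control) as mean of three measurements with SD; inhibition >20% scored positive.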

HCT-116 [2] = test: Antiproliferative activity against human HCT116 cells assessed as growth inhibition by measuring doubling time after 72 hrs by trypan blue staining; assay type: functional, cell-based
Method in brief: (§1)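 HCT116 colon carcinoma cells incubated 72 h with test compound at 300, 500 and 750 μM, azacytidine 1 μM as positive control, DMSO alone as control.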

HCT-116 [3] = test: Antiproliferative activity against human HCT116 cells assessed as growth inhibition by measuring proliferation rate after 72 hrs by trypan blue staining; assay type: functional, cell-based; method in brief: as §1
[4] = biological target: T1, DNA (cytosine-5)-methyltransferase 1; test: Inhibition of human recombinant DNMT1 expressed in Sf9 cells assessed as incorporation of [3H]S-adenosyl methionine into hemimethylated oligonucleotide substrate after 3 hrs by scintillation counting
[5] = biological target: T1, DNA (cytosine-5)-methyltransferase 1; test: Selectivity ratio of IC50 for procaine to compound for human recombinant DNMT1 expressed in Sf9 cells assessed as incorporation of [3H]S-adenosyl methionine into hemimethylated oligonucleotide substrate after 3 hrs by scintillation counting
HCT-116 [6] = test: Antiproliferative activity against human HCT116 cells after 72 hrs by trypan blue staining; assay type: functional; details: HCT-116, 72 h; method in brief: as §1
[7] = biological target: T1, DNA (cytosine-5)-methyltransferase 1; test: Competitive inhibition of human recombinant DNMT1 expressed in Sf9 cells using [3H]S-adenosyl methionine as substrate at 150 uM after 1 hr by scintillation counting
Method in brief: (§2)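 Mode-of-inhibition assay: standard DNMT1 filter assay (500 nM enzyme) modified with inhibitor fixed at 150 μM and 1 h at 37 °C; either [3H]SAM or the oligo substrate concentration increased while the other held. Activity with inhibitor under standard conditions set as 100% inhibition; curves interpreted by the Lai and Wu model.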

[8] = biological target: T1, DNA (cytosine-5)-methyltransferase 1; test: Non-competitive inhibition of human recombinant DNMT1 expressed in Sf9 cells using oligonucleotide as substrate after 1 hr by scintillation counting; method in brief: as §2

T1 sequence (P26358 whole entry): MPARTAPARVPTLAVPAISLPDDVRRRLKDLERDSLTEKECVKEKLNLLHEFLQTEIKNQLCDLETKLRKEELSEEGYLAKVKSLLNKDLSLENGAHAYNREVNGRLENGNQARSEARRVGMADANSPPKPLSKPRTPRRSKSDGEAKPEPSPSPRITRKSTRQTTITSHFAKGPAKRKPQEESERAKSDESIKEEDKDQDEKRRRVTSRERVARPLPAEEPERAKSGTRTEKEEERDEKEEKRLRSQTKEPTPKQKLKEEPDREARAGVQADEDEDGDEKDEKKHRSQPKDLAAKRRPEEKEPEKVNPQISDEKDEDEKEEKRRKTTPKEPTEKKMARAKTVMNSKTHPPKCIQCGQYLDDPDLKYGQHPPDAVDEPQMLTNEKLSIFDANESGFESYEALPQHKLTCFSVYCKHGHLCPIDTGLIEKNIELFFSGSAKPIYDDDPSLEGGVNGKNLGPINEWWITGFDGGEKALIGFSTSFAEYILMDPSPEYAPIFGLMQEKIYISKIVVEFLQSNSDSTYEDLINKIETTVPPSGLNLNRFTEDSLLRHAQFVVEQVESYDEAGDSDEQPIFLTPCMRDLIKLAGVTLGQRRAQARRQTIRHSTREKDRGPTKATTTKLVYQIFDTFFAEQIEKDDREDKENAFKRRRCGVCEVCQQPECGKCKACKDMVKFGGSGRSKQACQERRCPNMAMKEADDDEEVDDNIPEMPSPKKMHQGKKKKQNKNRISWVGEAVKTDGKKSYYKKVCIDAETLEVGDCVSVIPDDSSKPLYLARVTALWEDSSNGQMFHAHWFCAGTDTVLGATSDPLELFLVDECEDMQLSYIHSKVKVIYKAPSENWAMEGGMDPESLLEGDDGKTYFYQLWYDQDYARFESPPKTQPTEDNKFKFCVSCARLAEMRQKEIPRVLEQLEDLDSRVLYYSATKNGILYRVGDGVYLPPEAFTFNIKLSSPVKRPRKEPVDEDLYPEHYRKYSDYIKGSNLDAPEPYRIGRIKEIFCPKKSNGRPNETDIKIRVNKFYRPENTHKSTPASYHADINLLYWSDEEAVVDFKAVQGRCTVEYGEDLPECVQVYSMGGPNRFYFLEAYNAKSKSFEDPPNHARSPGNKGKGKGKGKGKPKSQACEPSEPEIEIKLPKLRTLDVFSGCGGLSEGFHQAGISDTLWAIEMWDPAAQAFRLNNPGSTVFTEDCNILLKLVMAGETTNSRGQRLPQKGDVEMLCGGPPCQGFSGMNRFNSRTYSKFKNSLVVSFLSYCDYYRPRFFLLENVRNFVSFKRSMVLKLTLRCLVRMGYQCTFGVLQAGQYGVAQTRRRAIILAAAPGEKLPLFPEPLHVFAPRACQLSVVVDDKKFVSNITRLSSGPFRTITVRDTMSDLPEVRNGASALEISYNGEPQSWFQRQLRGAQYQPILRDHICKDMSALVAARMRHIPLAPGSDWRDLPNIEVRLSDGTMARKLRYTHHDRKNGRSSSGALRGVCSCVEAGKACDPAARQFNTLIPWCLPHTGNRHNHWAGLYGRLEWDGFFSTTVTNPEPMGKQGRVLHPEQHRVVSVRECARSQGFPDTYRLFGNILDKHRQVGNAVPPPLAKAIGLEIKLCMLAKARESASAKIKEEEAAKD

Row | Compound | Activity [1] | further results
1 | COc1ccc(C2=NOC(CN(C)C)C2)cc1 (configuration not stated) | 3.3% | –
2 | CN1CC2ON=C(c3ccc(C(=O)O)cc3)C2C1 (configuration not stated) | inactive | –
3 | CN1CC2ON=C(Cc3ccc(N)cc3)C2C1 (configuration not stated) | 3.3% | –
4 | CN(C)CC1CC(Cc2ccccc2)=NO1 (configuration not stated) | 17.1% | –
5 | CN(C)CC1CC(c2ccc(O)cc2)=NO1 (configuration not stated) | 88% | –
6 | Cc1ccc(S(=O)(=O)Oc2ccc(C3=NOC4CN(C)CC34)cc2)cc1 (configuration not stated) | 18.6% | –
7 | CN1CC2ON=C(Cc3ccccc3)C2C1 (configuration not stated) | 84% | –
8 | O=[N+]([O-])c1ccc(C2=NC[C@H](CN3CCCC3)O2)cc1 | – | growth inhibition (GI) (HCT-116 [2]): inactive; growth inhibition (GI) (HCT-116 [3]): inactive
9 | CN1CC2ON=C(c3ccc(N)cc3)C2C1 (configuration not stated) | 5.1% | IC50 [4]: 570 µM
10 | COc1ccc(CC2=NOC3CN(C)CC23)cc1 (configuration not stated) | 1.7% | IC50 [4]: 1130 µM
11 | Nc1ncnc2c1ncn2[C@@H]1O[C@H](CSCC[C@H](N)C(=O)O)[C@@H](O)[C@H]1O | 0.5% | –
12 | O=C(O)[C@H](Cc1c[nH]c2ccccc12)N1C(=O)c2ccccc2C1=O | inactive | –
13 | CN(C)CC1CC(Cc2ccc([N+](=O)[O-])cc2)=NO1 (configuration not stated) | 14.8% | IC50 [4]: 1600 µM
14 | CN(C)CC1CC(c2ccccc2)=NO1 (configuration not stated) | inactive | –
15 | CCN(CC)CCOC(=O)c1ccc(N)cc1 | inactive | –
16 | Cc1ccc(S(=O)(=O)Oc2ccc(C3=NOC(CN(C)C)C3)cc2)cc1 (configuration not stated) | 90.6% | –
17 | CN(C)CC1CC(Cc2ccc(N)cc2)=NO1 (configuration not stated) | 28.3% | –
18 | COc1ccc(C2=NOC3CN(C)CC23)cc1 (configuration not stated) | 95.6% | –
19 | CN1CC2ON=C(c3ccc([N+](=O)[O-])cc3)C2C1 (configuration not stated) | 34.9% | –
20 | CN(C)CC1CC(c2ccc(C(=O)O)cc2)=NO1 (configuration not stated) | 23% | –
21 | CN(C)CC1CC(c2ccc([N+](=O)[O-])cc2)=NO1 (configuration not stated) | 0.3% | Ratio IC50 [5]: 10; GI50 (HCT-116 [6]): 360 µM; IC50 [4]: 150 µM; inhibition [7]: Active; inhibition [8]: Active
22 | CN1CC2ON=C(c3ccc(O)cc3)C2C1 (configuration not stated) | inactive | –
23 | CN(C)CC1CC(c2ccc(N)cc2)=NO1 (configuration not stated) | 20.2% | IC50 [4]: 270 µM
24 | COc1ccc(CC2=NOC(CN(C)C)C2)cc1 (configuration not stated) | inactive | –
25 | CN1CC2ON=C(c3ccccc3)C2C1 (configuration not stated) | inactive | –
26 | CN1CC2ON=C(Cc3ccc([N+](=O)[O-])cc3)C2C1 (configuration not stated) | 3.8% | IC50 [4]: 310 µM
